Assays:
[1] = tested on: Rattus norvegicus; assay: Biodistribution in uterus of immature female rat after 5 hour administration of 3 micro Ci (111 kBq) in the absence of 60 microg estradiol; assay type: ADME, organism-based; settings: in vivo
In short: (§1)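 Immature female Long Evans rats (21–24 days, 45–70 g), 3–5 per group, unanesthetized in retention cages, given 3 μCi (111 kBq) 125I-labeled steroid by lateral tail vein. Vehicle: ethanol diluted with saline containing 1% Tween-80, final ethanol 9%. +E2 group co-injected 60 μg unlabeled estradiol (1 h only). Killed under ether; tissues KCl-washed, weighed, gamma-counted. Output: %ID/g (mean, SE) and uterus to blood or nontarget (muscle, spleen, lungs) ratios.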

[2] = tested on: Rattus norvegicus; assay: Biodistribution in kidney of immature female rat after 1 hr administration of 3 micro Ci (111 kBq) in the presence of (+E2); assay type: ADME, organism-based; settings: in vivo
In short: (§2)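 Immature female Long Evans rats (21–24 days, 45–70 g), unanesthetized in retention cages, given 3 µCi (111 kBq) 125I-labeled steroid i.v. via lateral tail vein. Vehicle was ethanol diluted in saline containing 1% Tween-80, giving 9% ethanol final. The blocking group received 60 µg unlabeled estradiol co-injected. Rats were killed under ether by axillary bleeding, and tissues were KCl-washed and gamma-counted. Data are %ID/g, mean ± SE, n=3–5.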

[3] = tested on: Rattus norvegicus; assay: Biodistribution in thyroid of immature female rat after 1 hr administration of 3 micro Ci (111 kBq) in the presence of (+E2); assay type: ADME, organism-based, Thyroid gland; settings: in vivo
In short: (§3)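 Immature female Long Evans rats (21–24 days, 45–70 g), three to five per group, given 125I-labeled steroid (3 μCi, 111 kBq) by lateral tail vein without anesthesia. Vehicle: ethanol diluted in saline with 1% Tween-80, final ethanol 9%, 0.22 μm filtered. +E2 groups received 60 μg unlabeled estradiol co-injected. Killed under ether at set times; tissues KCl-washed, blotted, weighed, gamma counted; %ID/g, mean with SE.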

[4] = tested on: Rattus norvegicus; assay: Biodistribution in fat of immature female rat after 3 hour administration of 3 micro Ci (111 kBq) in the absence of 60 microg estradiol; assay type: ADME, organism-based, Adipose tissue; settings: in vivo; in short: as §2
[5] = tested on: Rattus norvegicus; assay: Biodistribution in uterus / blood of immature female rat after 1 hr administration of 3 micro Ci (111 kBq) in the absence of 60 microg estradiol; assay type: ADME, organism-based; settings: in vivo
In short: (§4)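 Same in vivo procedure: immature female Long Evans rats (21–24 days), three to five per group, 3 μCi (111 kBq) tracer i.v. via tail vein in 9% ethanol/saline/1% Tween-80, ± 60 μg estradiol co-injected at 1 h. Uterus %ID/g (gamma counting) divided by blood, or by nontarget organ (muscle, spleen, lungs), %ID/g to give ratios.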

[6] = tested on: Rattus norvegicus; assay: Biodistribution in uterus of immature female rat after 1 hr administration of 3 micro Ci (111 kBq) in the presence of (+E2); assay type: ADME, organism-based; settings: in vivo; in short: as §1
[7] = tested on: Rattus norvegicus; assay: Biodistribution in thyroid of immature female rat after 5 hour administration of 3 micro Ci (111 kBq) in the absence of 60 microg estradiol; assay type: ADME, organism-based, Thyroid gland; settings: in vivo; in short: as §3
[8] = tested on: Rattus norvegicus; assay: Biodistribution in kidney of immature female rat after 12 hour administration of 3 micro Ci (111 kBq) in the absence of 60 microg estradiol; assay type: ADME, organism-based; settings: in vivo; in short: as §2
[9] = tested on: Rattus norvegicus; assay: Biodistribution in liver of immature female rat after 12 hour administration of 3 micro Ci (111 kBq) in the absence of 60 microg estradiol; assay type: ADME, organism-based; settings: in vivo; in short: as §2
[10] = tested on: Rattus norvegicus; assay: Biodistribution in muscle of immature female rat after 1 hr administration of 3 micro Ci (111 kBq) in the presence of (+E2); assay type: ADME, organism-based, Muscle tissue; settings: in vivo; in short: as §3
[11] = tested on: Rattus norvegicus; assay: Biodistribution in liver of immature female rat after 3 hour administration of 3 micro Ci (111 kBq) in the absence of 60 microg estradiol; assay type: ADME, organism-based; settings: in vivo; in short: as §2
[12] = tested on: Rattus norvegicus; assay: Biodistribution in lungs of immature female rat after 3 hour administration of 3 micro Ci (111 kBq) in the absence of 60 microg estradiol; assay type: ADME, organism-based, Lung; settings: in vivo; in short: as §3
[13] = tested on: Rattus norvegicus; assay: Biodistribution in spleen of immature female rat after 1 hr administration of 3 micro Ci (111 kBq) in the presence of (+E2); assay type: ADME, organism-based; settings: in vivo; in short: as §3
[14] = tested on: Rattus norvegicus; assay: Biodistribution in lungs of immature female rat after 1 hr administration of 3 micro Ci (111 kBq) in the presence of (+E2); assay type: ADME, organism-based, Lung; settings: in vivo; in short: as §2
[15] = tested on: Rattus norvegicus; assay: Biodistribution in blood of immature female rat after 3 hour administration of 3 micro Ci (111 kBq) in the absence of 60 microg estradiol; assay type: ADME, organism-based; settings: in vivo; in short: as §2
[16] = tested on: Rattus norvegicus; assay: Biodistribution in uterus / spleen, muscle, lungs of immature female rat after 1 hr administration of 3 micro Ci (111 kBq) in the absence of 60 microg estradiol; assay type: ADME, organism-based; settings: in vivo; in short: as §4
[17] = tested on: Rattus norvegicus; assay: Biodistribution in uterus / blood of immature female rat after 12 hour administration of 3 micro Ci (111 kBq) in the absence of 60 microg estradiol; assay type: ADME, organism-based; settings: in vivo; in short: as §4
[18] = tested on: Rattus norvegicus; assay: Biodistribution in muscle of immature female rat after 5 hour administration of 3 micro Ci (111 kBq) in the absence of 60 microg estradiol; assay type: ADME, organism-based, Muscle tissue; settings: in vivo; in short: as §3
[19] = molecular target: T1, Estrogen receptor (Mus musculus) (UniProt O08537+P19785); assay: Relative binding affinity (RBA) for murine cytoplasmic estrogen receptor at 4C for 2 hr; assay type: protein assay
In short: (§5)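 Murine uterine cytoplasmic extract incubated 2 h at 4 °C or at 25 °C with 20 nM [3H]estradiol and competitors at 2 nM–20 μM. RBA is taken as 100 × the ratio of competitor to unlabeled estradiol concentration needed for 50% competition of specific [3H]estradiol binding.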

[20] = molecular target: T1, Estrogen receptor (Mus musculus); assay: Relative binding affinity (RBA) for murine cytoplasmic estrogen receptor at 4C for 18 hr; assay type: protein assay
In short: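 Competitive binding on murine uterine cytoplasmic extract with 20 nM [3H]estradiol and competitor steroids at 2 nM–20 μM, incubated 18 h at 0–4 °C. RBA = 100 × ratio of […] concentration giving 50% competition for specific binding. Mean of three experiments with SD.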

[21] = tested on: Rattus norvegicus; assay: Biodistribution in uterus / spleen, muscle, lungs of immature female rat after 5 hour administration of 3 micro Ci (111 kBq) in the absence of 60 microg estradiol; assay type: ADME, organism-based; settings: in vivo; in short: as §1
[22] = tested on: Rattus norvegicus; assay: Biodistribution in liver of immature female rat after 1 hr administration of 3 micro Ci (111 kBq) in the presence of (+E2); assay type: ADME, organism-based; settings: in vivo; in short: as §2
[23] = tested on: Rattus norvegicus; assay: Biodistribution in spleen of immature female rat after 3 hour administration of 3 micro Ci (111 kBq) in the absence of 60 microg estradiol; assay type: ADME, organism-based; settings: in vivo; in short: as §3
[24] = tested on: Rattus norvegicus; assay: Biodistribution in uterus of immature female rat after 3 hour administration of 3 micro Ci (111 kBq) in the absence of 60 microg estradiol; assay type: ADME, organism-based; settings: in vivo; in short: as §1
[25] = tested on: Rattus norvegicus; assay: Biodistribution in blood of immature female rat after 5 hour administration of 3 micro Ci (111 kBq) in the absence of 60 microg estradiol; assay type: ADME, organism-based; settings: in vivo; in short: as §2
[26] = tested on: Rattus norvegicus; assay: Biodistribution in uterus / spleen, muscle, lungs of immature female rat after 12 hour administration of 3 micro Ci (111 kBq) in the absence of 60 microg estradiol; assay type: ADME, organism-based; settings: in vivo; in short: as §1
[27] = tested on: Rattus norvegicus; assay: Biodistribution in liver of immature female rat after 1 hr administration of 3 micro Ci (111 kBq) in the absence of 60 microg estradiol; assay type: ADME, organism-based; settings: in vivo; in short: as §2
[28] = tested on: Rattus norvegicus; assay: Biodistribution in uterus of immature female rat after 12 hour administration of 3 micro Ci (111 kBq) in the absence of 60 microg estradiol; assay type: ADME, organism-based; settings: in vivo; in short: as §1
[29] = molecular target: T1, Estrogen receptor (Mus musculus); assay: Relative binding affinity (RBA) for murine cytoplasmic estrogen receptor at 25 degree C for 2 hr; assay type: protein assay; in short: as §5

T1 sequence (O08537 whole entry, looked up): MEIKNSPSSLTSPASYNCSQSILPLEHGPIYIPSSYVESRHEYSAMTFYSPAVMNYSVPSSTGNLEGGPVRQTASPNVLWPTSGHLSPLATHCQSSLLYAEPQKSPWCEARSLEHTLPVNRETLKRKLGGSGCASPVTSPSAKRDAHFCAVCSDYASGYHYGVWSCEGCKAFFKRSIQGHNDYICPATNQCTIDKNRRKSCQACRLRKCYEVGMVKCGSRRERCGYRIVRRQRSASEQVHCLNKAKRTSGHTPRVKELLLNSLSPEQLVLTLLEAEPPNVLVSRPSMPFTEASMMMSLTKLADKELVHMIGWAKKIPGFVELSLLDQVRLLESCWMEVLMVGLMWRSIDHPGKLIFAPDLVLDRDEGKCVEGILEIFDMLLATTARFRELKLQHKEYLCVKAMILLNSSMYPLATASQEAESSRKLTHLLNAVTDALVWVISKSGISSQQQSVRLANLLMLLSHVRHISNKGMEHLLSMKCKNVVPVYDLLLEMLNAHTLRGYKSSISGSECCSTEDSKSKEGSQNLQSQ
T1 sequence (P19785 whole entry, looked up): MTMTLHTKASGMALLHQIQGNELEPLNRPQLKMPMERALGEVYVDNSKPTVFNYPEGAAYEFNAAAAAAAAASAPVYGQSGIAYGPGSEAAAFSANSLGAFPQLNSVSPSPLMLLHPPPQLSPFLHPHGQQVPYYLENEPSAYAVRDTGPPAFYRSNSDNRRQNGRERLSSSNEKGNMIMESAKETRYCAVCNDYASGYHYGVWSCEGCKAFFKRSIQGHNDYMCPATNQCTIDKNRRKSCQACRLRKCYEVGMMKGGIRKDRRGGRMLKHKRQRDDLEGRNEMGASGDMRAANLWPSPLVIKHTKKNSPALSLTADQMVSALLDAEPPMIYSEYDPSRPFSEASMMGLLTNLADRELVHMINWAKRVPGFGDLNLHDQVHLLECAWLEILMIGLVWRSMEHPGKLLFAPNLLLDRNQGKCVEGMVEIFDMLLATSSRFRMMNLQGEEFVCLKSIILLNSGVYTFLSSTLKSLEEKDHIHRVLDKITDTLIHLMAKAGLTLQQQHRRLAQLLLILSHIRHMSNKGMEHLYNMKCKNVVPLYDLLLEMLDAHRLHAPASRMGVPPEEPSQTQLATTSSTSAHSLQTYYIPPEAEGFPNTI

## C[C@]12CC[C@@H]3c4ccc(O)c(F)c4CC[C@H]3[C@@H]1CC[C@@]2(O)/C=C\I
[1]
  ID/g: 10.22%
[2]
  ID/g: 0.85%
[3]
  ID/g: 50.6%
[4]
  ID/g: 1.96%
[5]
  uterus-to-blood ratio of %ID/g: 15.19%
[6]
  ID/g: 0.86%
[7]
  ID/g: 117%
[8]
  ID/g: 0.74%
[9]
  ID/g: 1.78%
[10]
  ID/g: 0.51%
[11]
  ID/g: 1.95%
[12]
  ID/g: 0.85%
[13]
  ID/g: 0.56%
[14]
  ID/g: 1.14%
[15]
  ID/g: 0.48%
[16]
  uterus-to-nontarget tissue uptake ratio: 8.31%
[17]
  Uterus-to-blood radioactivity ratio (dimensionless): 27.32%
[18]
  ID/g: 0.38%
[19]
  RBA: 47.4
[20]
  RBA: 66.9
[21]
  uterus to nontarget tissue ratio: 28.59%
[22]
  ID/g: 3.04%
[23]
  ID/g: 0.48%
[24]
  ID/g: 7.96%
[25]
  ID/g: 0.47%
[26]
  uterus to nontarget tissue ratio: 31.56%
[27]
  ID/g: 3.49%
[28]
  ID/g: 6.02%
[29]
  RBA: 203

— ChEMBL document CHEMBL1126849, “Synthesis of A-ring fluorinated derivatives of (17 alpha,20E/Z)-[125I]iodovinylestradiols: effect on receptor binding and receptor-mediated target tissue uptake” (J Med Chem, 1993)
